Measured values from ChEMBL document CHEMBL1146502, “Dimeric flavonol glycoside and galloylated C-glucosylchromones from Kunzea ambigua” (J Nat Prod, 2004).

Legend:
Type in all cases: cell-based
[1] = Cytotoxicity against human Raji cells assessed as cell viability at 10 molar ratio; details: read-out: Activity
[2] = Cytotoxicity against human Raji cells assessed as cell viability at 1000 molar ratio; details: read-out: Activity
[3] = tested on: Raji; experiment: Inhibition of TPA-induced EBV-early antigen activation in human Raji cells assessed as EA activation at 500 molar ratio after 48 hrs relative to TPA; details: human gammaherpesvirus 4
Method in brief: (§1)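 Raji cells (EBV genome-carrying, virus nonproducer) were grown in RPMI-1640 with 10% FBS. Cells at 1 × 10⁶/mL were held 48 h at 37 °C with 4 mM n-butyric acid, TPA 20 ng (32 pmol)/mL, and test compound in DMSO, dosed as a mol ratio to TPA. EA-positive cells in smears were scored by indirect immunofluorescence, with ≥500 cells counted, in triplicate. Results are given relative to the butyrate+TPA control (100%).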

[4] = tested on: Raji; experiment: Inhibition of TPA-induced EBV-early antigen activation in human Raji cells assessed as EA activation at 1000 molar ratio after 48 hrs relative to TPA; details: human gammaherpesvirus 4; method in brief: as §1
[5] = Cytotoxicity against human Raji cells assessed as cell viability at 500 molar ratio; details: read-out: Activity
[6] = Cytotoxicity against human Raji cells assessed as cell viability at 100 molar ratio; details: read-out: Activity
[7] = tested on: Raji; experiment: Inhibition of TPA-induced EBV-early antigen activation in human Raji cells assessed as EA activation at 10 molar ratio after 48 hrs relative to TPA; details: human gammaherpesvirus 4; method in brief: as §1
[8] = tested on: Raji; experiment: Inhibition of TPA-induced EBV-early antigen activation in human Raji cells assessed as EA activation at 100 molar ratio after 48 hrs relative to TPA; details: human gammaherpesvirus 4; method in brief: as §1

CC(C)c1cc(=O)c2c(O)c([C@@H]3O[C@H](CO)[C@@H](O)[C@H](O)[C@H]3O)c(O)cc2o1
viability at 10 molar ratio [1]: 80%
viability at 1000 molar ratio [2]: 70%
EBV-EA activation relative to control (%) [3]: 23.7%
EBV-EA activation relative to control (%) [4]: 4.6%
viability at 500 molar ratio [5]: 80%
viability at 100 molar ratio [6]: 80%
EBV-EA activation relative to control (%) [7]: 91%
EBV-EA activation relative to control (%) [8]: 65%

O=C(O[C@@H]1Cc2c(O)cc(O)cc2O[C@@H]1c1cc(O)c(O)c(O)c1)c1cc(O)c(O)c(O)c1 [EPIGALOCATECHIN GALLATE]
viability at 10 molar ratio [1]: 80%
viability at 1000 molar ratio [2]: 70%
EBV-EA activation relative to control (%) [3]: 34.9%
EBV-EA activation relative to control (%) [4]: 6.4%
viability at 500 molar ratio [5]: 80%
viability at 100 molar ratio [6]: 80%
EBV-EA activation relative to control (%) [7]: 87.7%
EBV-EA activation relative to control (%) [8]: 68.1%

CC(C)c1cc(=O)c2c(O)cc(O)c([C@@H]3O[C@H](CO)[C@@H](O)[C@H](O)[C@H]3OC(=O)c3cc(O)c(O)c(O)c3)c2o1
viability at 10 molar ratio [1]: 80%
viability at 1000 molar ratio [2]: 70%
EBV-EA activation relative to control (%) [3]: 31.6%
EBV-EA activation relative to control (%) [4]: 11.5%
viability at 500 molar ratio [5]: 80%
viability at 100 molar ratio [6]: 80%
EBV-EA activation relative to control (%) [7]: 100%
EBV-EA activation relative to control (%) [8]: 74.7%

CC(C)c1cc(=O)c2c(O)c([C@@H]3O[C@H](CO)[C@@H](O)[C@H](O)[C@H]3OC(=O)c3cc(O)c(O)c(O)c3)c(O)cc2o1
viability at 10 molar ratio [1]: 80%
viability at 1000 molar ratio [2]: 70%
EBV-EA activation relative to control (%) [3]: 26.8%
EBV-EA activation relative to control (%) [4]: 5.9%
viability at 500 molar ratio [5]: 80%
viability at 100 molar ratio [6]: 80%
EBV-EA activation relative to control (%) [7]: 94.8%
EBV-EA activation relative to control (%) [8]: 70.4%

Cc1c(O)c(Cc2c(O)cc3oc(-c4ccc(O)c(O)c4)c(O[C@@H]4O[C@@H](C)[C@H](O)[C@@H](O)[C@H]4O)c(=O)c3c2O)c2oc(-c3ccc(O)c(O)c3)c(O[C@@H]3O[C@@H](C)[C@H](O)[C@@H](O)[C@H]3O)c(=O)c2c1O [KUNZEAGIN A]
viability at 10 molar ratio [1]: 80%
viability at 1000 molar ratio [2]: 70%
EBV-EA activation relative to control (%) [3]: 32.5%
EBV-EA activation relative to control (%) [4]: 4.3%
viability at 500 molar ratio [5]: 80%
viability at 100 molar ratio [6]: 80%
EBV-EA activation relative to control (%) [7]: 90.5%
EBV-EA activation relative to control (%) [8]: 66.1%

CC(C)c1cc(=O)c2c(O)cc(O)c([C@@H]3O[C@H](CO)[C@@H](O)[C@H](O)[C@H]3O)c2o1
viability at 10 molar ratio [1]: 80%
viability at 1000 molar ratio [2]: 70%
EBV-EA activation relative to control (%) [3]: 29.6%
EBV-EA activation relative to control (%) [4]: 9.1%
viability at 500 molar ratio [5]: 80%
viability at 100 molar ratio [6]: 80%
EBV-EA activation relative to control (%) [7]: 100%
EBV-EA activation relative to control (%) [8]: 72.5%
